# Test results reported in ChEMBL document CHEMBL6083209, “Pyridazinone-based derivatives as anticancer agents endowed with anti-microbial activity: molecular design, synthesis, and biological investigation” (RSC Med Chem, 2024).
# Experiments:
# Staphylococcus aureus [1] = experiment: Antimicrobial activity against Staphylococcus aureus ATCC 29213; type: functional
# Staphylococcus aureus [2] = experiment: Antimicrobial activity against Staphylococcus aureus ATCC 29213 by broth microdilution method
# Candida albicans = experiment: Antimicrobial activity against Candida albicans ATCC 10231 by broth microdilution method
# MCF7 [3] = experiment: Antiproliferative activity against human MCF7 cells assessed as growth inhibition at 10 uM incubated for 48 hrs by SRB method; type: functional; conditions: read-out: GI
# How it was run: (§1)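 NCI-60 one-dose screen at 10 μM. Cells were grown in RPMI 1640 with 5% FBS and 2 mM L-glutamine and plated at 5000–40 000 cells/well for 24 h. Drug exposure was 48 h at 37 °C, 5% CO2. Cells were fixed with TCA, stained with 0.4% SRB and read at 515 nm. Growth is expressed as percent of untreated control and time-zero plates.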
# KM12 = experiment: Antiproliferative activity against human KM12 cells assessed as growth inhibition at 10 uM incubated for 48 hrs by SRB method; type: functional; conditions: read-out: GI; how it was run: as §1
# CCRF-CEM = experiment: Antiproliferative activity against human CCRF-CEM cells assessed as growth inhibition at 10 uM incubated for 48 hrs by SRB method; type: functional; conditions: read-out: GI; how it was run: as §1
# T47D = experiment: Antiproliferative activity against human T47D cells assessed as growth inhibition at 10 uM incubated for 48 hrs by SRB method; type: functional; conditions: read-out: GI; how it was run: as §1
# NCI-H522 = experiment: Antiproliferative activity against human NCI-H522 cells assessed as growth inhibition at 10 uM incubated for 48 hrs by SRB method; type: functional; conditions: NCI-H522, read-out: GI; how it was run: as §1
# Escherichia coli = experiment: Antimicrobial activity against Escherichia coli ATCC 25922 by broth microdilution method
# OVCAR-3 = experiment: Antiproliferative activity against human OVCAR-3 cells assessed as growth inhibition at 10 uM incubated for 48 hrs by SRB method; type: functional; conditions: read-out: GI; how it was run: as §1
# K562 = experiment: Antiproliferative activity against human K562 cells assessed as growth inhibition at 10 uM incubated for 48 hrs by SRB method; type: functional; conditions: K562, read-out: GI; how it was run: as §1
# RPMI-8226 = experiment: Antiproliferative activity against human RPMI-8226 cells assessed as growth inhibition at 10 uM incubated for 48 hrs by SRB method; type: functional; conditions: RPMI-8226, read-out: GI; how it was run: as §1
# SF-295 [4] = experiment: Antiproliferative activity against human SF-295 cells assessed as growth inhibition at 10 uM incubated for 48 hrs by SRB method; type: functional; conditions: read-out: GI; how it was run: as §1
# PC-3 [5] = experiment: Antiproliferative activity against human PC-3 cells assessed as growth inhibition at 10 uM incubated for 48 hrs by SRB method; type: functional; conditions: PC-3, read-out: GI; how it was run: as §1
# MCF7 [6] = experiment: Antiproliferative activity against human MCF7 cells assessed as growth inhibition incubated for 48 hrs by SRB method; type: functional
# How it was run: (§2)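 NCI-60 five-dose screen at 0.01, 0.1, 1, 10 and 100 μM, triplicate wells per dose. Cells were in RPMI 1640 with 5% FBS and 2 mM L-glutamine, pre-grown 24 h and then treated for 48 h at 37 °C. Read-out was TCA fixation and SRB absorbance at 515 nm.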
# PC-3 [7] = experiment: Antiproliferative activity against human PC-3 cells assessed as growth inhibition incubated for 48 hrs by SRB method; type: functional; how it was run: as §2
# UO-31 = experiment: Antiproliferative activity against human UO-31 cells assessed as growth inhibition at 10 uM incubated for 48 hrs by SRB method; type: functional; conditions: read-out: GI
# How it was run: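 NCI-60 one-dose screen at 10 μM. Cells grown in RPMI 1640 with 5% FBS and 2 mM L-glutamine, plated at 5000–40 000 cells/well and preincubated 24 h at 37 °C, 5% CO2. Drug exposure 48 h. Fixed with TCA and stained with 0.4% SRB, absorbance read at 515 nm. Percent growth calculated against untreated control and time-zero plates.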
# HOP-92 [8] = experiment: Antiproliferative activity against human HOP-92 cells assessed as growth inhibition incubated for 48 hrs by SRB method; type: functional; how it was run: as §2
# CAKI-1 = experiment: Antiproliferative activity against human CAKI-1 cells assessed as growth inhibition incubated for 48 hrs by SRB method; type: functional; how it was run: as §2
# A549 = experiment: Antiproliferative activity against human A549 cells assessed as growth inhibition at 10 uM incubated for 48 hrs by SRB method; type: functional; conditions: read-out: GI; how it was run: as §1
# NCI-H23 = experiment: Antiproliferative activity against human NCI-H23 cells assessed as growth inhibition incubated for 48 hrs by SRB method; type: functional; how it was run: as §2
# DU-145 = experiment: Antiproliferative activity against human DU-145 cells assessed as growth inhibition at 10 uM incubated for 48 hrs by SRB method; type: functional; conditions: read-out: GI; how it was run: as §1
# MDA-MB-468 [9] = experiment: Antiproliferative activity against human MDA-MB-468 cells assessed as growth inhibition incubated for 48 hrs by SRB method; type: functional; how it was run: as §2
# MDA-MB-468 [10] = experiment: Antiproliferative activity against human MDA-MB-468 cells assessed as growth inhibition at 10 uM incubated for 48 hrs by SRB method; type: functional; conditions: read-out: GI; how it was run: as §1
# SN12C = experiment: Antiproliferative activity against human SN12C cells assessed as growth inhibition incubated for 48 hrs by SRB method; type: functional; how it was run: as §2
# OVCAR-8 = experiment: Antiproliferative activity against human OVCAR-8 cells assessed as growth inhibition incubated for 48 hrs by SRB method; type: functional; how it was run: as §2
# M14 = experiment: Antiproliferative activity against human M14 cells assessed as growth inhibition incubated for 48 hrs by SRB method; type: functional; how it was run: as §2
# NCI/ADR-RES = experiment: Antiproliferative activity against human NCI-ADR-RES cells assessed as growth inhibition at 10 uM incubated for 48 hrs by SRB method; type: functional; conditions: read-out: GI; how it was run: as §1
# SNB-75 = experiment: Antiproliferative activity against human SNB-75 cells assessed as growth inhibition incubated for 48 hrs by SRB method; type: functional; how it was run: as §2
# NCI-H226 = experiment: Antiproliferative activity against human NCI-H226 cells assessed as growth inhibition at 10 uM incubated for 48 hrs by SRB method; type: functional; conditions: read-out: GI; how it was run: as §1
# SK-MEL-28 = experiment: Antiproliferative activity against human SK-MEL-28 cells assessed as growth inhibition incubated for 48 hrs by SRB method; type: functional; how it was run: as §2
# 786-0 = experiment: Antiproliferative activity against human 786-0 cells assessed as growth inhibition at 10 uM incubated for 48 hrs by SRB method; type: functional; conditions: read-out: GI; how it was run: as §1
# SK-OV-3 = experiment: Antiproliferative activity against human SK-OV-3 cells assessed as growth inhibition at 10 uM incubated for 48 hrs by SRB method; type: functional; conditions: read-out: GI; how it was run: as §1
# EKVX = experiment: Antiproliferative activity against human EKVX cells assessed as growth inhibition incubated for 48 hrs by SRB method; type: functional; how it was run: as §2
# HOP-92 [11] = experiment: Antiproliferative activity against human HOP-92 cells assessed as growth inhibition at 10 uM incubated for 48 hrs by SRB method; type: functional; conditions: read-out: GI; how it was run: as §1
# HOP-62 = experiment: Antiproliferative activity against human HOP-62 cells assessed as growth inhibition at 10 uM incubated for 48 hrs by SRB method; type: functional; conditions: read-out: GI; how it was run: as §1
# SK-MEL-2 = experiment: Antiproliferative activity against human SK-MEL-2 cells assessed as growth inhibition incubated for 48 hrs by SRB method; type: functional; how it was run: as §2
# UACC-257 = experiment: Antiproliferative activity against human UACC-257 cells assessed as growth inhibition incubated for 48 hrs by SRB method; type: functional; how it was run: as §2
# SF-295 [12] = experiment: Antiproliferative activity against human SF-295 cells assessed as growth inhibition incubated for 48 hrs by SRB method; type: functional; how it was run: as §2
# SF-268 = experiment: Antiproliferative activity against human SF-268 cells assessed as growth inhibition incubated for 48 hrs by SRB method; type: functional; how it was run: as §2
# LOX IMVI = experiment: Antiproliferative activity against human LOX IMVI cells assessed as growth inhibition at 10 uM incubated for 48 hrs by SRB method; type: functional; conditions: read-out: GI; how it was run: as §1
# UACC-62 = experiment: Antiproliferative activity against human UACC-62 cells assessed as growth inhibition incubated for 48 hrs by SRB method; type: functional
# How it was run: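 NCI-60 five-dose screen at 0.01, 0.1, 1, 10 and 100 μM, triplicate wells per dose. Cells grown in RPMI 1640/5% FBS, preincubated 24 h, then exposed 48 h at 37 °C. TCA fixation, SRB stain, A515.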
# U-251 = experiment: Antiproliferative activity against human U-251 cells assessed as growth inhibition at 10 uM incubated for 48 hrs by SRB method; type: functional; conditions: read-out: GI; how it was run: as §1
# BT-549 = experiment: Antiproliferative activity against human BT-549 cells assessed as growth inhibition at 10 uM incubated for 48 hrs by SRB method; type: functional; conditions: read-out: GI; how it was run: as §1
smiles,measurement,setting,value
O=C(Nc1ccc(Cl)cc1)Nc1ccc(Cl)c(Cl)c1 [TRICLOCARBAN],MIC,Staphylococcus aureus [1],16 µg/mL
O=C(Nc1ccc(-c2ccc(=O)[nH]n2)cc1)Nc1cccc(Cl)c1,MIC,Staphylococcus aureus [2],256 µg/mL
same,MIC,Candida albicans,> 1020 µg/mL
same,inhibition of growth at 10 µM,MCF7 [3],64%
same,inhibition of growth at 10 µM,KM12,66.4%
same,inhibition of growth at 10 µM,CCRF-CEM,72.9%
same,inhibition of growth at 10 µM,T47D,74.7%
same,inhibition of growth at 10 µM,NCI-H522,73.5%
same,MIC,Escherichia coli,> 1020 µg/mL
same,inhibition of growth at 10 µM,OVCAR-3,62.2%
same,inhibition of growth at 10 µM,K562,68.4%
same,inhibition of growth at 10 µM,RPMI-8226,73.5%
same,inhibition of growth at 10 µM,SF-295 [4],72.7%
same,inhibition of growth at 10 µM,PC-3 [5],68%
O=c1ccc(/C=C/c2ccc(NC(=S)Nc3cccc(Br)c3)cc2)n[nH]1,MIC,Staphylococcus aureus [2],128 µg/mL
same,MIC,Candida albicans,512 µg/mL
same,GI50,MCF7 [6],2.44 µM
same,GI50,PC-3 [7],3.63 µM
same,inhibition of growth at 10 µM,UO-31,76.2%
same,GI50,HOP-92 [8],2.51 µM
same,inhibition of growth at 10 µM,MCF7 [3],72.7%
same,GI50,CAKI-1,2.57 µM
same,inhibition of growth at 10 µM,A549,74%
same,GI50,NCI-H23,3.54 µM
same,inhibition of growth at 10 µM,DU-145,91.5%
same,GI50,MDA-MB-468 [9],1.66 µM
same,inhibition of growth at 10 µM,MDA-MB-468 [10],88.1%
same,GI50,SN12C,3.02 µM
same,GI50,OVCAR-8,3.47 µM
same,GI50,M14,2.57 µM
same,inhibition of growth at 10 µM,NCI/ADR-RES,85.7%
same,GI50,SNB-75,3.98 µM
same,MIC,Escherichia coli,512 µg/mL
same,inhibition of growth at 10 µM,NCI-H226,88.2%
same,GI50,SK-MEL-28,2 µM
same,inhibition of growth at 10 µM,786-0,88.2%
same,inhibition of growth at 10 µM,SK-OV-3,82.6%
same,GI50,EKVX,3.54 µM
same,inhibition of growth at 10 µM,HOP-92 [11],100%
same,inhibition of growth at 10 µM,HOP-62,98.1%
same,GI50,SK-MEL-2,1.86 µM
same,GI50,UACC-257,3.24 µM
same,GI50,SF-295 [12],2.69 µM
same,GI50,SF-268,2.82 µM
same,inhibition of growth at 10 µM,LOX IMVI,88.8%
same,GI50,UACC-62,2.34 µM
same,inhibition of growth at 10 µM,U-251,100%
same,inhibition of growth at 10 µM,BT-549,95.5%
